# B1: Osa-1-4 twister ribozyme (parent)
# chain: CCGCCUAACACUGCCAAUGCCGGUCCCAAGCCCGGAUAAAAGUGGAGGGGGCGG
# Variants of: B1
# Assay: self-cleavage, relative activity (ratio to wild type); higher = more cleavage; co-transcriptional
# Summary of the method: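 A DNA template encoding a 54-nucleotide twister ribozyme from Oryza sativa was made so that each of the 48 positions downstream of the cleavage site carried 97 % wild-type base and 1 % of each other base. Transcription in vitro ran for 2 h at 37 °C, during which the ribozyme could cleave itself. Reverse transcription used a template-switching oligonucleotide, and the products were PCR-amplified and deep-sequenced. Each read was scored as cleaved or uncleaved by whether upstream sequence was present, and relative activity is the fraction cleaved normalised to wild type.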
row,Variant,self-cleavage
1,CCGCCUAACACUGCCAAUGCCGGUCCCAAGCCCGGAUAAAAGGGGAGGGGGCUG [G53U U43G],0.13
2,CCGCCUAACACUGCCAAUGCCGGUCCCAAGCCCGGAUAAAAGAGGAGGGGGCUG [G53U U43A],0.2
3,CCGCCUAACACUGCCAAUGCCGGUCCCAAGCCCGGAUAAAAGCGGAGGGGGCUG [G53U U43C],0.15
4,CCGCCUAACACAGCCAAUGCCGGUCCCAAGCCCGGAUAAAAGUGGAGGGGGCGA [G54A U12A],0.48
5,CCGCCUAACACCGCCAAUGCCGGUCCCAAGCCCGGAUAAAAGUGGAGGGGGCGA [G54A U12C],0.56
6,CCGCCUAACACGGCCAAUGCCGGUCCCAAGCCCGGAUAAAAGUGGAGGGGGCGA [G54A U12G],0.28
7,CCGCCUAACACUGCCAAUGCCGGUCCCAAGCCCGGACAAAAGUGGAGGGGGCCG [G53C U37C],0.11
8,CCGCCUAACACUGCCAAUGCCGGUCCCAAGCCCGGAGAAAAGUGGAGGGGGCCG [G53C U37G],0.15
9,CCGCCUAACACUGCCAAUGCCGGUCCCAAGCCCGGAAAAAAGUGGAGGGGGCCG [G53C U37A],0.06
10,CCGCCUAACACUGCCAACGCCGGUCCCAAGCCCGGAUAAAAGUGGAGGGGGCUG [G53U U18C],0.3
11,CCGCCUAACACUGCCAAAGCCGGUCCCAAGCCCGGAUAAAAGUGGAGGGGGCUG [G53U U18A],0.41
12,CCGCCUAACACUGCCAAGGCCGGUCCCAAGCCCGGAUAAAAGUGGAGGGGGCUG [G53U U18G],0.39
13,CCGCCUAACACUGCCAAAGCCGGUCCCAAGCCCGGAUAAAAGUGGAGGGGGCGA [G54A U18A],0.88
14,CCGCCUAACACUGCCAAGGCCGGUCCCAAGCCCGGAUAAAAGUGGAGGGGGCGA [G54A U18G],0.71
15,CCGCCUAACACUGCCAACGCCGGUCCCAAGCCCGGAUAAAAGUGGAGGGGGCGA [G54A U18C],0.93
16,CCGCCUAACACUGCCAAUGCCGGUCCCAAGCCCGGAAAAAAGUGGAGGGGGCGA [G54A U37A],0.73
17,CCGCCUAACACUGCCAAUGCCGGUCCCAAGCCCGGAGAAAAGUGGAGGGGGCGA [G54A U37G],1
18,CCGCCUAACACUGCCAAUGCCGGUCCCAAGCCCGGACAAAAGUGGAGGGGGCGA [G54A U37C],0.98
19,CCGCCUAACACUGCCAAUGCCGGGCCCAAGCCCGGAUAAAAGUGGAGGGGGCAG [G53A U24G],0.03
20,CCGCCUAACACUGCCAAUGCCGGCCCCAAGCCCGGAUAAAAGUGGAGGGGGCAG [G53A U24C],0.08
21,CCGCCUAACACUGCCAAUGCCGGACCCAAGCCCGGAUAAAAGUGGAGGGGGCAG [G53A U24A],0.09
22,CCGCCUAACACUGCCAAUGCCGGUCCCAAGCCCGGAUAAAAGCGGAGGGGGCCG [G53C U43C],0.07
23,CCGCCUAACACUGCCAAUGCCGGUCCCAAGCCCGGAUAAAAGGGGAGGGGGCCG [G53C U43G],0.07
24,CCGCCUAACACUGCCAAUGCCGGUCCCAAGCCCGGAUAAAAGAGGAGGGGGCCG [G53C U43A],0.08

row,Variant,self-cleavage
1,CCGCCUAACACUGCCAAUGCCGGUCCCAAGCCCGGAUAAAAGUGGAGGGGGCUG [G53U],0.56
2,CCGCCUAACACUGCCAAUGCCGGUCCCAAGCCCGGAUAAAAGUGGAGGGGGCCG [G53C],0.13
3,CCGCCUAACACUGCCAAUGCCGGACCCAAGCCCGGAUAAAAGUGGAGGGGGCUG [G53U U24A],0.06
4,CCGCCUAACACUGCCAAUGCCGGCCCCAAGCCCGGAUAAAAGUGGAGGGGGCUG [G53U U24C],0.06
5,CCGCCUAACACUGCCAAUGCCGGGCCCAAGCCCGGAUAAAAGUGGAGGGGGCUG [G53U U24G],0.03
6,CCGCCUAACACUGCCAAUGCCGGUCCCAAGCCCGGAGAAAAGUGGAGGGGGCAG [G53A U37G],0.97
7,CCGCCUAACACUGCCAAUGCCGGUCCCAAGCCCGGAAAAAAGUGGAGGGGGCAG [G53A U37A],0.57
8,CCGCCUAACACUGCCAAUGCCGGUCCCAAGCCCGGACAAAAGUGGAGGGGGCAG [G53A U37C],0.97
9,CCGCCUAACACUGCCAAUGCCGGUCCCAAGCCCGGAUAAAAGUGGAGGGGGCUA [G53U G54A],0.25
10,CCGCCUAACACUGCCAAUGCCGGUCCCAAGCCCGGAUAAAAGUGGAGGGGGCUC [G53U G54C],0.14
11,CCGCCUAACACUGCCAAUGCCGGUCCCAAGCCCGGAUAAAAGUGGAGGGGGCUU [G53U G54U],0.46
12,CCGCCUAACACGGCCAAUGCCGGUCCCAAGCCCGGAUAAAAGUGGAGGGGGCGC [G54C U12G],0.32
13,CCGCCUAACACCGCCAAUGCCGGUCCCAAGCCCGGAUAAAAGUGGAGGGGGCGC [G54C U12C],0.57
14,CCGCCUAACACAGCCAAUGCCGGUCCCAAGCCCGGAUAAAAGUGGAGGGGGCGC [G54C U12A],0.43
15,CCGCCUAACACUGCCAAUGCCGGUCCCAAGCCCGGAUAAAAGAGGAGGGGGCGC [G54C U43A],0.86
16,CCGCCUAACACUGCCAAUGCCGGUCCCAAGCCCGGAUAAAAGGGGAGGGGGCGC [G54C U43G],0.76
17,CCGCCUAACACUGCCAAUGCCGGUCCCAAGCCCGGAUAAAAGCGGAGGGGGCGC [G54C U43C],0.6
18,CCGCCUAACACUGCCAAUGCCGGUCCCAAGCCCGGACAAAAGUGGAGGGGGCGU [G54U U37C],1.02
19,CCGCCUAACACUGCCAAUGCCGGUCCCAAGCCCGGAGAAAAGUGGAGGGGGCGU [G54U U37G],0.98
20,CCGCCUAACACUGCCAAUGCCGGUCCCAAGCCCGGAAAAAAGUGGAGGGGGCGU [G54U U37A],0.73
21,CCGCCUAACACCGCCAAUGCCGGUCCCAAGCCCGGAUAAAAGUGGAGGGGGCAG [G53A U12C],0.37
22,CCGCCUAACACGGCCAAUGCCGGUCCCAAGCCCGGAUAAAAGUGGAGGGGGCAG [G53A U12G],0.18
23,CCGCCUAACACUGCCAAUGCCGGGCCCAAGCCCGGAUAAAAGUGGAGGGGGCGC [G54C U24G],0.02
24,CCGCCUAACACUGCCAAUGCCGGCCCCAAGCCCGGAUAAAAGUGGAGGGGGCGC [G54C U24C],0.11

# Source: the RNAGym collection of RNA variant scans (doi:10.1002/anie.201605470)
